Test results reported in the array DNA melting data of Ke et al. (doi:10.1101/2024.01.08.574731).

How the values were obtained:
[1] = melting temperature; fluorescence melt of hairpins on a sequencing array, two-state fit, raised by 9.35 °C to match UV melts; settings: sodium 0.088 M
Outline: (§1)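 Melting temperature and folding enthalpy were derived from bootstrapped two-state fits. The fitted temperatures were raised by 9.35 °C to agree with UV melts, and four replicates were combined by inverse variance. The underlying data were Cy3 fluorescence images of library hairpins, with annealed Cy3 and quencher oligos, on a sequenced MiSeq flow cell in 50 mM Na-HEPES pH 8.0, 25 mM NaCl, taken in 2.5 °C steps up to 60 °C, normalised to pre-quench Cy3 and to control constructs.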

[2] = folding enthalpy; higher = less favourable; fluorescence melt of hairpins on a sequencing array, two-state fit; settings: sodium 0.088 M
Outline: as §1

Sequence | Tm [1] [°C] | folding enthalpy [2] [kcal/mol]
GGTCTGCGAAAGCATACC (((.(((....))).))) | 49.4 | -22.1
GGTCTTCGAAAGAAAACC (((.(((....))).))) | 35.2 | -25.7
GGTCTTGCGAAAGCAACC (((..(((....)))))) | 28.8 | -8.24
GGTCTTGGAAACAAGACC (((((((....))))))) | 64.2 | -45.2
GGTCTTGGAAACGAGACC (((((.(....).))))) | 51.9 | -37.6
GGTGAAGGAAACTTCACC (((((((....))))))) | 63 | -42.6
GGTGAATCGAAAGATACC (((..(((....)))))) | 29.8 | -16.8
GGTGACCCGAAAGGGACC (((..(((....)))))) | 38.1 | -14.5
GGTGACCGAAAGGTGACC (((.(((....))).))) | 54.4 | -42.5
GGTGACGAAAGTCAACC ((((((....))).))) | 56.1 | -19.6
GGTGACGAAAGTCGTACC ((((((....)))..))) | 46.2 | -15.6
GGTGACGAAAGTCTCACC ((((((....)))..))) | 40.9 | -15.1
GGTGACGAAAGTCTTACC ((((((....)))..))) | 35.8 | -15
GGTGACGGAAACGCCACC ((((.((....)).)))) | 54.3 | -48
GGTGACGGAAACGTTACC (((.(((....))).))) | 53 | -38.5
GGTGAGGGAAACCTCATC (.(((((....))))).) | 48.5 | -25.1
GGTGAGGGAAACCTCGCC ((.((((....)))).)) | 58.1 | -36.5
GGTGATGCGAAAGCAACC (((..(((....)))))) | 36.9 | -13.7
GGTGATGGAAACATTGCC ((..(((....)))..)) | 38.3 | -32.5
GGTGCAGGAAACCGCACC (((((.(....).))))) | 57 | -45.1
GGTGCAGGAAACTGCGTC (..((((....))))..) | 35.6 | -10.3
GGTGCCCGAAAGGGAACC (((.(((....))).))) | 65.1 | -35.8
GGTGCCGAAAGGCCACC ((((((....))).))) | 60.4 | -18.2

Sequence | Tm [1] [°C] | folding enthalpy [2] [kcal/mol]
GGTGCCGAAAGGCCGACC ((((((....)))..))) | 41.9 | -14.1
GGTGCCGAAAGGCGACC ((((((....))).))) | 61 | -16.8
GGTGCCGAAAGGCTGACC ((((((....)))..))) | 46.8 | -13.9
GGTGCCGGAAACGACACC ((((.((....)).)))) | 54.6 | -44.9
GGTGCCGGAAACGGCGTC (..((((....))))..) | 42.2 | -9.71
GGTGCGGGAAACCACACC ((((.((....)).)))) | 51.1 | -54.3
GGTGCGGGAAACTGCACC (((((.(....).))))) | 63.1 | -40.6
GGTGCTCGAAAGAGAACC (((.(((....))).))) | 54.1 | -48.3
GGTGCTCGAAAGAGACC (((.(((....)))))) | 46.5 | -19.4
GGTGCTGGAAACAGTGCC ((..(((....)))..)) | 50.1 | -37.8
GGTGCTGGAAACGGCACC (((((.(....).))))) | 62.9 | -45.8
GGTGCTGGAAACGGCATC (.(((.(....).))).) | 44.2 | -25.4
GGTGGAGCGAAAGCTACC (((..(((....)))))) | 44.1 | -13.7
GGTGGAGGAAACTCCGCC ((.((((....)))).)) | 57.8 | -46
GGTGGCGAAAGCCCACC ((((((....))).))) | 61.7 | -17.5
GGTGGCGAAAGCCGACC ((((((....))).))) | 59.6 | -17.6
GGTGGCGAAAGCCGTACC ((((((....)))..))) | 44.7 | -13.3
GGTGGCGAAAGCCTCACC ((((((....)))..))) | 45.2 | -12.7
GGTGGCGAAAGCCTTACC ((((((....)))..))) | 40.2 | -14
GGTGGCGGAAACGCTACC (((.(((....))).))) | 59.9 | -39.8
GGTGGGAAACCACC (((((....))))) | 62.4 | -24.4
GGTGGGCGAAAGCCGACC (((.(((....))).))) | 61.9 | -19.6
GGTGGTCCGAAAGGAACC (((..(((....)))))) | 48.9 | -14.1

Sequence | Tm [1] [°C] | folding enthalpy [2] [kcal/mol]
GGTGGTCGAAAGACAACC (((.(((....))).))) | 55.6 | -39.2
GGTGGTGAAAACCACC ((((((....)))))) | 68.2 | -32.5
GGTGGTGGAAACGCCACC (((((.(....).))))) | 63.5 | -35.4
GGTGGTGGAAACGCCATC (.(((.(....).))).) | 46.6 | -22.8
GGTGTAGGAAACTACACC (((((((....))))))) | 60.4 | -44.8
GGTGTAGGAAACTACGTC (..((((....))))..) | 29.8 | -9.53
GGTGTCCGAAAGGAGACC (((.(((....))).))) | 58.3 | -42.9
GGTGTCCGAAAGGATACC (((.(((....))).))) | 59.9 | -41.5
GGTGTCGAAAGACAACC ((((((....))).))) | 55.7 | -26.1
GGTGTCGAAAGACCACC ((((((....))).))) | 49.7 | -27.6
GGTGTCGAAAGACCGACC ((((((....)))..))) | 39.1 | -14.9
GGTGTCGAAAGACTAACC ((((((....)))..))) | 40.4 | -20.9
GGTGTCGAAAGACTTACC ((((((....)))..))) | 37.4 | -17.7
GGTGTCGCGAAAGCGACC (((..(((....)))))) | 54 | -7.75
GGTGTCGGAAACGATACC (((.(((....))).))) | 54.4 | -52
GGTGTCTCGAAAGAGACC (((..(((....)))))) | 49.4 | -12.3
GGTGTGACGAAAGTCACC (((..(((....)))))) | 43.6 | -7.87
GGTGTGCCGAAAGGCACC (((..(((....)))))) | 49.7 | -7.6
GGTGTGGGAAACCGCACC ((((.((....)).)))) | 60.4 | -42.9
GGTGTGGGAAACTACACC (((((.(....).))))) | 52.6 | -46.6
GGTGTTCGAAAGAAAACC (((.(((....))).))) | 45.2 | -25.3
GGTGTTCGAAAGAAGACC (((.(((....))).))) | 50.5 | -40.4
GGTGTTCGAAAGAATACC (((.(((....))).))) | 53.6 | -45.6

Sequence | Tm [1] [°C] | folding enthalpy [2] [kcal/mol]
GGTGTTGAAAAACACC ((((((....)))))) | 57.9 | -37
GGTGTTGGAAACAACGTC (..((((....))))..) | 47.2 | -26.5
GGTGTTGGAAACAGTACC (((..((....))..))) | 31.7 | -18.7
GGTGTTGGAAACGACATC (.(((.(....).))).) | 33.2 | -21.3
GGTGTTGGAAACGATACC (((.(.(....).).))) | 33.2 | -14.2
GGTTACACGAAAGTGACC (((..(((....)))))) | 35.5 | -16.6
GGTTACCCGAAAGGGACC (((..(((....)))))) | 35.2 | -12.9
GGTTACCGAAAGGTACC (((.(((....)))))) | 51 | -20.4
GGTTACGAAAGTAAACC ((((((....))).))) | 48.8 | -24.2
GGTTACGAAAGTAACC ((((((....)))))) | 67.5 | -34.7
GGTTACGAAAGTACTACC ((((((....)))..))) | 28.4 | -23.2
GGTTACGAAAGTAGAACC ((((((....)))..))) | 37.8 | -18.2
GGTTACGAAAGTAGGACC ((((((....)))..))) | 32 | -11.5
GGTTACGAAAGTATAACC ((((((....)))..))) | 37.2 | -20
GGTTACGCGAAAGCGACC (((..(((....)))))) | 37.2 | -12.4
GGTTACGGAAACGTAACC (((((((....))))))) | 65.4 | -43
GGTTAGCCGAAAGGCACC (((..(((....)))))) | 41.2 | -13.5
GGTTAGGGAAACCCAACC ((((.((....)).)))) | 41 | -28.6
GGTTAGGGAAACCTAACC (((((((....))))))) | 58.3 | -46.4
GGTTAGGGAAACCTAGTC (..((((....))))..) | 28.7 | -11.7
GGTTAGGGAAACTTAACC (((((.(....).))))) | 37.6 | -25.1
GGTTAGTCGAAAGACACC (((..(((....)))))) | 35.5 | -17.2
